The values below come from ChEMBL document CHEMBL4371041, “Synthesis and evaluation of thieno[3,2-d]pyrimidine derivatives as novel FMS inhibitors” (Bioorg Med Chem Lett, 2019).

Structures are written as SMILES.

For orientation: IC50 means the concentration needed to halve the response being measured. A word on the inhibition: it is how much of the control response was suppressed.

Experiment [1] addresses Macrophage colony-stimulating factor 1 receptor (Homo sapiens, UniProt P07333). Description: […] at recombinant human N-terminal His6-tagged FMS (538 to end residues) expressed in baculovirus infected Sf21 insect cells using IGF-R1tide as substrate in presence of [gamma-33P]-ATP or [gamma-32P]-ATP.
The target of experiment [2] is Vascular endothelial growth factor receptor 2 (Homo sapiens, UniProt P35968). Description: Inhibition of recombinant human N-terminal His6-tagged KDR (790 to end residues) expressed in baculovirus infected Sf21 insect cells using MBP as substrate in presence of [gamma-33P]-ATP or [gamma-32P]-ATP. Summed up:
(§1)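 Kinase panel of twenty-eight enzymes; IC50 values determined with ATP at the respective Km of each kinase.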

Experiment [3] addresses Fibroblast growth factor receptor 1 (Homo sapiens, UniProt P11362). Description: Inhibition of recombinant human N-terminal GST-tagged FGFR1 (456 to 765 residues) expressed in baculovirus infected Sf21 insect cells using IGF-IRtide (12-527) as substrate in presence of [gamma-33P]-ATP or [gamma-32P]-ATP. In a few lines: as §1
For another experiment, the system named is MDA-MB-231. The experiment is described as follows: Synergistic growth inhibition of human MDA-MB-231 cells assessed as combination index at 5 uM after 24 hrs in presence of paclitaxel by MTS assay. In kind it is functional. Summed up: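 MDA-MB-231 human breast adenocarcinoma cells were treated with the test agent, paclitaxel, or both together, and cell growth inhibition was measured. Synergy was expressed as a combination index (CI) calculated from the growth-inhibition data.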
On the technique in general: Formazan colour is commonly taken as a measure of viable cells.

Experiment [4] concerns the target Insulin-like growth factor 1 receptor (Homo sapiens) (UniProt P08069). Description: Inhibition of Mg/ATP-autoactivated recombinant human N-terminal His6-tagged IGFR1 (959 to end residues) expressed in baculovirus infected Sf21 insect cells at 1 uM in presence of [gamma-33P]-ATP or [gamma-32P]-ATP relative to control.

Chain of Macrophage colony-stimulating factor 1 receptor (P07333 whole entry): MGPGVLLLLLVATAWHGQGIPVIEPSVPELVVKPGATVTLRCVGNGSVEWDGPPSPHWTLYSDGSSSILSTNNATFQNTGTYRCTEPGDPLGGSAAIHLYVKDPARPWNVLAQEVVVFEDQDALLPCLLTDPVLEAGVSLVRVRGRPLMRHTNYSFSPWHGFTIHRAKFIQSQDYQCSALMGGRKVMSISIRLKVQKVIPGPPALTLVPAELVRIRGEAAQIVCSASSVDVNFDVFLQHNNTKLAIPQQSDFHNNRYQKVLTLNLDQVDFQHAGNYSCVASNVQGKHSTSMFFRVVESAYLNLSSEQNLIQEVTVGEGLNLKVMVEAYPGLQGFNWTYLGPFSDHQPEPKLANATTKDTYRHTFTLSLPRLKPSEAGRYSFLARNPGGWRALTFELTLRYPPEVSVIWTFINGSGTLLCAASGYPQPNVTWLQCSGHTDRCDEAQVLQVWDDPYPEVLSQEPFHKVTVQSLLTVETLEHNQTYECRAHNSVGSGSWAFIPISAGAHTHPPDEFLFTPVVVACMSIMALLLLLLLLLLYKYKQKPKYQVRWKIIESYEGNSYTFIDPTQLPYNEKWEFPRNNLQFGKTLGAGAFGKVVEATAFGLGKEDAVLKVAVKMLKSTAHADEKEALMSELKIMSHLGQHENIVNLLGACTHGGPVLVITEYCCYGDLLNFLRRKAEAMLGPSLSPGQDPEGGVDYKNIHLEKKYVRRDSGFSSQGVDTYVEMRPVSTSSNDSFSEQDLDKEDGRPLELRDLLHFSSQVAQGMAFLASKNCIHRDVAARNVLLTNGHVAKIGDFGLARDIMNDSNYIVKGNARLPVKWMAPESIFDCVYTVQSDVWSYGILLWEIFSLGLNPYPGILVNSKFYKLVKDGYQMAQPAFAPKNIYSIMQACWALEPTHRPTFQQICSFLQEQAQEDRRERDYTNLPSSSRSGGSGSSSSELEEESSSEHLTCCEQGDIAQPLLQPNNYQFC
Chain of Fibroblast growth factor receptor 1 (P11362 whole entry, the tested form may be a part): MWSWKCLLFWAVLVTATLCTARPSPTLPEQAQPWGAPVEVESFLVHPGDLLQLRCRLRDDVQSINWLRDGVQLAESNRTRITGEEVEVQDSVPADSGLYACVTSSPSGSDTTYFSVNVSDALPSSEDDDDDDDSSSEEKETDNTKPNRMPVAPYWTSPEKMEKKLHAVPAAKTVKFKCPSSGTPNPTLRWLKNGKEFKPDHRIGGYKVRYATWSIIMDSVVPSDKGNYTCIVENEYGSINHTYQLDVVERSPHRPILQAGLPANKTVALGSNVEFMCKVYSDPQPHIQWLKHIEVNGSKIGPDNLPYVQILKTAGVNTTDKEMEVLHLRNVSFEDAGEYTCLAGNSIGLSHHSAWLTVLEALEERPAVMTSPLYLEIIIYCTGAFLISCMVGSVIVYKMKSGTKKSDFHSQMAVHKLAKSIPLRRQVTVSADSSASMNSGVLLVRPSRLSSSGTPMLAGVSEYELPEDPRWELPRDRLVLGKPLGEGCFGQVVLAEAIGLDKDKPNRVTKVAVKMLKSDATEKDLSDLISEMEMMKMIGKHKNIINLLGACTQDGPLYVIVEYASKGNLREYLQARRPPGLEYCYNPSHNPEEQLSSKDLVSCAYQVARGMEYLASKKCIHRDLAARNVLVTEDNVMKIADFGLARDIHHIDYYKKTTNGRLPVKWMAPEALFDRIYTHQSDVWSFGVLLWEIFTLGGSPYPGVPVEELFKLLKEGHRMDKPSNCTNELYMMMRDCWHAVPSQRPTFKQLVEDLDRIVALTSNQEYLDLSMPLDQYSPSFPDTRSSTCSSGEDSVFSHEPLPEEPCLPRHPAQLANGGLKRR
Chain of Insulin-like growth factor 1 receptor (Homo sapiens) (P08069 31-736 limits assumed): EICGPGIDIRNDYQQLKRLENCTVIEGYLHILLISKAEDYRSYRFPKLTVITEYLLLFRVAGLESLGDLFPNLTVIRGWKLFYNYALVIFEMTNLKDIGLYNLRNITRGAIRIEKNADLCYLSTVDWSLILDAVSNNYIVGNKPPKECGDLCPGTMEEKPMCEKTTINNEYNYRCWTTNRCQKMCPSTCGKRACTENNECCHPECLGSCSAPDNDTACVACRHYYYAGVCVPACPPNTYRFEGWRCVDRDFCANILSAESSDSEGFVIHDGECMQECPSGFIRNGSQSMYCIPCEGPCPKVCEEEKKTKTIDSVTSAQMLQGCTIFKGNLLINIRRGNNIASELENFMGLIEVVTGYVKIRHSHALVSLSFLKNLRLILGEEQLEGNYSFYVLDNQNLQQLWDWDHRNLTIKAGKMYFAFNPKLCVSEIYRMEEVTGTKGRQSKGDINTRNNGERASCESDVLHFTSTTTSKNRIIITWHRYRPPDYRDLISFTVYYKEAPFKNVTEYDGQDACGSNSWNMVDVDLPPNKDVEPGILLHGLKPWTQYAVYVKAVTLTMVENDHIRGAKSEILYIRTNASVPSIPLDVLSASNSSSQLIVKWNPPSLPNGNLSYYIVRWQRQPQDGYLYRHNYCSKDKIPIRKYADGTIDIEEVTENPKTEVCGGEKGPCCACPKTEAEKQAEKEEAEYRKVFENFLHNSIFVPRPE
Chain of Insulin-like growth factor 1 receptor (Homo sapiens) (P08069 741-1367 limits assumed): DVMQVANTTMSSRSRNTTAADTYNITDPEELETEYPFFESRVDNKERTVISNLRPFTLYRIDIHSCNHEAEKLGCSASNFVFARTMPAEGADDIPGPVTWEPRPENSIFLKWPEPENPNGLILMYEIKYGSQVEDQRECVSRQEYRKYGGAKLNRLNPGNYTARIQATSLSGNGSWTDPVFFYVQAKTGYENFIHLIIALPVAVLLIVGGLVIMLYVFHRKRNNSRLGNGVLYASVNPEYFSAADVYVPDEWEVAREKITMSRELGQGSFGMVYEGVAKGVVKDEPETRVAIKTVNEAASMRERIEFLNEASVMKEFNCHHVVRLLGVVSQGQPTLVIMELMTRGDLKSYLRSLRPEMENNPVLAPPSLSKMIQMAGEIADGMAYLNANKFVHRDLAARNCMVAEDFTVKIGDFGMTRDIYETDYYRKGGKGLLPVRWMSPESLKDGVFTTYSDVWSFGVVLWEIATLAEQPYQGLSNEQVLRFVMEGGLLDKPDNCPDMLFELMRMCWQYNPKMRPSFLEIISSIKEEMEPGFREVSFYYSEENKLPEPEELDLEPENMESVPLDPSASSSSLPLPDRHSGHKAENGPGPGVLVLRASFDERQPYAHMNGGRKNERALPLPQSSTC
Chain of Vascular endothelial growth factor receptor 2 (P35968 whole entry): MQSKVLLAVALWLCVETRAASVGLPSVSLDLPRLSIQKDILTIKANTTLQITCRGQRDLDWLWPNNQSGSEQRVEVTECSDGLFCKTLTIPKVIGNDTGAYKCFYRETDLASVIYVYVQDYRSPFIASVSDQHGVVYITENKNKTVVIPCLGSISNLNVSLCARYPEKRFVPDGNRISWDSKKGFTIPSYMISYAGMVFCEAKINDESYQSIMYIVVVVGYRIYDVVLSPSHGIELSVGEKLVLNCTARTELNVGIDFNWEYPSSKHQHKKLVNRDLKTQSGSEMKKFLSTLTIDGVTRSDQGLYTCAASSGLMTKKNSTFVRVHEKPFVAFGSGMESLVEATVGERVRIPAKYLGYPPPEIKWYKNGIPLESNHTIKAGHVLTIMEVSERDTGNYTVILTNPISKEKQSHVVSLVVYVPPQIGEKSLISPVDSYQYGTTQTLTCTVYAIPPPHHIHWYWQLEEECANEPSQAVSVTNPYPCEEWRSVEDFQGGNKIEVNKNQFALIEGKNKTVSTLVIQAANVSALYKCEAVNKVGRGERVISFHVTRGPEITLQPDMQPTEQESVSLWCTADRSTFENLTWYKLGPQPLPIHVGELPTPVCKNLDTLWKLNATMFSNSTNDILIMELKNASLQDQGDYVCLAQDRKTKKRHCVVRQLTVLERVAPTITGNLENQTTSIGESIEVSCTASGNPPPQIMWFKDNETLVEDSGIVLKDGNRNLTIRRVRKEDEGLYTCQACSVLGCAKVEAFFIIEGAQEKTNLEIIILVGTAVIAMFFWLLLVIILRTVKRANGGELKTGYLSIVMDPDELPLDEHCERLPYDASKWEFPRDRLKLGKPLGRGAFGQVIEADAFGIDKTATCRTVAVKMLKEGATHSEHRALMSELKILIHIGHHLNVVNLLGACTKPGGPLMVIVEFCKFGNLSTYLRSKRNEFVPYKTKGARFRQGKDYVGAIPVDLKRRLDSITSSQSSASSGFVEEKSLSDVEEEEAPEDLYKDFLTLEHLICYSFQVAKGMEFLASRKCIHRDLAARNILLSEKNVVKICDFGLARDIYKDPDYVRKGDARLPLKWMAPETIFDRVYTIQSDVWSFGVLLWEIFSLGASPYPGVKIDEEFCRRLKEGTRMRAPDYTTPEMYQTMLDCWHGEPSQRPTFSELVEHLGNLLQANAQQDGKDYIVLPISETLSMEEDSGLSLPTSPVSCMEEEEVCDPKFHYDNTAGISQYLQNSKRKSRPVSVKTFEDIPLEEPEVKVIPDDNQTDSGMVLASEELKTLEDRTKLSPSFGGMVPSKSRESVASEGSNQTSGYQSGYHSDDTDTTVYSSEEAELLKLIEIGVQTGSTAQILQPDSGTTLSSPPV

Regarding `Cc1cccc(Cn2nc(C)c3c(NC(=O)c4csc5c(N)ncnc45)cccc32)n1`, the IC50 in experiment [1] was determined as 2 nM; in experiment [2], 527 nM; in experiment [3] it was 145 nM. Besides, the CI in the experiment with MDA-MB-231 was less than 0.1. Also, the inhibition in experiment [4] was 56%.
